# Measured values reported in ChEMBL document CHEMBL1177875, “Antitumor activity of (-)-alpha-bisabolol-based thiosemicarbazones against human tumor cell lines” (2010).
# Columns and labels:
# Assay type in all cases: functional
# [1] = system: UACC-62; assay: Cytotoxicity against human UACC62 cells by sulforhodamine B assay
# How it was run: (§1)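 Growth of the human tumor cell line was read colorimetrically with sulforhodamine B, following the NCI standard protocol, with doxorubicin as positive control. Compounds were tested at four concentrations in 10-fold dilutions (0.25 to 250). Dose-response curves gave GI50 (the concentration for 50% growth inhibition), TGI (total growth inhibition) and LC50 (50% cell death).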
# [2] = system: MCF7; assay: Cytotoxicity against human MCF7 cells by sulforhodamine B assay; conditions: for CC50: read-out: LC50 (the source's name); how it was run: as §1
# [3] = Cytotoxicity against human NCI/ADR cells by sulforhodamine B assay; conditions: NCI/ADR-RES; for CC50: read-out: LC50 (the source's name); how it was run: as §1
# [4] = system: NCI-H460; assay: Cytotoxicity against human NCI-H460 cells by sulforhodamine B assay; conditions: for CC50: read-out: LC50 (the source's name); how it was run: as §1
# [5] = Cytotoxicity against human PCO3 cells by sulforhodamine B assay; conditions: for CC50: read-out: LC50 (the source's name); how it was run: as §1
# [6] = system: OVCAR-3; assay: Cytotoxicity against human OVCAR-3 cells by sulforhodamine B assay; conditions: for CC50: read-out: LC50 (the source's name); how it was run: as §1
# [7] = system: HT-29; assay: Cytotoxicity against human HT-29 cells by sulforhodamine B assay; conditions: for CC50: read-out: LC50 (the source's name); how it was run: as §1
# [8] = system: K562; assay: Cytotoxicity against human K562 cells by sulforhodamine B assay; conditions: for CC50: read-out: LC50 (the source's name); how it was run: as §1
Structure (SMILES),GI50 [1],TGI [1],GI50 [2],TGI [2],CC50 [2],CC50 [3],GI50 [4],TGI [4],CC50 [4],GI50 [5],TGI [5],CC50 [5],GI50 [6],TGI [6],CC50 [6],GI50 [7],TGI [7],CC50 [7],GI50 [8],TGI [8],further results
CC1=CC[C@@H]([C@@](C)(O)CCCC(C)(C)NC(=S)N/N=C\c2ccccc2Cl)CC1,53.3 µM,> 100 µM,31.2 µM,> 100 µM,> 100 µM,> 100 µM,24.6 µM,> 100 µM,> 100 µM,18.8 µM,> 100 µM,> 100 µM,42 µM,> 100 µM,> 100 µM,23.7 µM,> 100 µM,> 100 µM,0.15 µM,4.11 µM,LC50 (50% cell kill) [1]: > 100 µM; GI50 [3]: > 100 µM; TGI [3]: > 100 µM; CC50 [8]: 8.5 µM
CC1=CC[C@@H]([C@@](C)(O)CCCC(C)(C)NC(=S)N/N=C\c2ccccc2)CC1,12.7 µM,43.8 µM,7.72 µM,28.7 µM,60.4 µM,59.9 µM,38.4 µM,> 100 µM,> 100 µM,8.47 µM,36.2 µM,> 100 µM,6.97 µM,12.9 µM,43.6 µM,9.96 µM,36.5 µM,57.4 µM,0.13 µM,20.9 µM,LC50 (50% cell kill) [1]: 48.4 µM; GI50 [3]: 6.97 µM; TGI [3]: 23.8 µM; CC50 [8]: > 100 µM
CC(C)=CCC[C@](C)(O)[C@@H]1CC=C(C)CC1 [LEVOMENOL],> 100 µM,> 100 µM,> 100 µM,> 100 µM,> 100 µM,> 100 µM,> 100 µM,> 100 µM,> 100 µM,> 100 µM,> 100 µM,> 100 µM,> 100 µM,> 100 µM,> 100 µM,> 100 µM,> 100 µM,> 100 µM,6.37 µM,> 100 µM,GI50 [3]: > 100 µM; TGI [3]: > 100 µM; CC50 [8]: > 100 µM
CC1=CC[C@@H]([C@@](C)(O)CCCC(C)(C)NC(=S)N/N=C\c2ccc(N(C)C)cc2)CC1,> 100 µM,> 100 µM,14 µM,> 100 µM,> 100 µM,> 100 µM,19.6 µM,> 100 µM,> 100 µM,13.7 µM,> 100 µM,> 100 µM,3.6 µM,> 100 µM,> 100 µM,27.7 µM,> 100 µM,> 100 µM,0.08 µM,42 µM,LC50 (50% cell kill) [1]: > 100 µM; GI50 [3]: 25.2 µM; TGI [3]: > 100 µM; CC50 [8]: > 100 µM
CC1=CC[C@@H]([C@@](C)(O)CCCC(C)(C)NC(=S)N/N=C\c2ccc(Cl)cc2)CC1,7.35 µM,13.8 µM,6.89 µM,15.8 µM,44.3 µM,> 100 µM,8.72 µM,> 100 µM,> 100 µM,7.58 µM,22.7 µM,48.5 µM,6.66 µM,12.8 µM,40.6 µM,7.35 µM,22.6 µM,47.3 µM,0.04 µM,0.73 µM,LC50 (50% cell kill) [1]: 40.6 µM; GI50 [3]: 7.58 µM; TGI [3]: 36.4 µM; CC50 [8]: 10.3 µM
CC1=CC[C@@H]([C@@](C)(O)CCCC(C)(C)NC(=S)N/N=C\c2ccc(O)cc2)CC1,8.87 µM,40.1 µM,6.23 µM,21.2 µM,56.4 µM,> 100 µM,1.46 µM,20.7 µM,> 100 µM,6.23 µM,13.9 µM,50.1 µM,6.23 µM,17.4 µM,54.4 µM,8.15 µM,31.5 µM,58.5 µM,0.6 µM,31.1 µM,LC50 (50% cell kill) [1]: 55.6 µM; CC50 [8]: > 100 µM
CC1=CC[C@@H]([C@@](C)(O)CCCC(C)(C)NC(=S)N/N=C\c2cccc([N+](=O)[O-])c2)CC1,7.84 µM,24.7 µM,6.72 µM,18.3 µM,47.3 µM,> 100 µM,8.29 µM,68.6 µM,> 100 µM,5.6 µM,20.7 µM,52.5 µM,8.51 µM,40.8 µM,> 100 µM,14.1 µM,57.1 µM,> 100 µM,0.02 µM,0.56 µM,LC50 (50% cell kill) [1]: 49.3 µM; GI50 [3]: 6.72 µM; TGI [3]: 38 µM; CC50 [8]: 12.6 µM
